What was measured:
[1] = target: T1, C-X-C chemokine receptor type 4 (Homo sapiens, UniProt P61073); assay: Activity at CXCR4 in human CEM cells assessed as inhibition of CXCL12-induced calcium mobilization; type: functional, cell-based, CCRF-CEM
Procedure, shortened: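 CEM cells are loaded with 4 µM Fluo-4 for 1 h at 37 °C, washed, then preincubated with antagonist for 2 h. Wells are run in quadruplicate on FLIPR.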

[2] = target: T1, C-X-C chemokine receptor type 4; assay: Displacement of [125I]CXCL12 from CXCR4 in human CEM cells; type: cell-based, CCRF-CEM
Procedure, shortened: (§1)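 Scintillation proximity assay. Membranes come from CEM cells (human CXCR4) or IR983F cells (rat CXCR4), prepared by homogenization in 20 mM HEPES, 1 mM EDTA pH 7.4 and stored at -80 °C. Nonspecific binding is defined with 400 nM unlabeled CXCL12. Incubation is 2 h at room temperature with shaking, then scintillation counting.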

[3] = target: C-X-C chemokine receptor type 4 (Rattus norvegicus, UniProt O08565); assay: Displacement of [125I]CXCL12 from CXCR4 in rat IR983F cells; type: cell-based; procedure, shortened: as §1
[4] = system: Human immunodeficiency virus 1; assay: Antiviral activity against X4-tropic HIV1 3B assessed as inhibition of viral attachment; type: functional, organism-based; conditions: Human immunodeficiency virus 1, 3B

T1 sequence (P61073 whole entry): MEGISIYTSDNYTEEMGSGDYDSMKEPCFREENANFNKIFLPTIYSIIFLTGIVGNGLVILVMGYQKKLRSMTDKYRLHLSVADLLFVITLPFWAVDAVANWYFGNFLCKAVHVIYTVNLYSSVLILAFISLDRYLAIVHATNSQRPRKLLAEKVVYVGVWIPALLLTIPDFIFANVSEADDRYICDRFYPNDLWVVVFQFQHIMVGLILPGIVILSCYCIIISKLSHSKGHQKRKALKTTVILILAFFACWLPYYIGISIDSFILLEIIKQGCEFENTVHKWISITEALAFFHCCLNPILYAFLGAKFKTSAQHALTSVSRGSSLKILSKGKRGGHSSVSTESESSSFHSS
C-X-C chemokine receptor type 4 (Rattus norvegicus, UniProt O08565), sequence (O08565 whole entry): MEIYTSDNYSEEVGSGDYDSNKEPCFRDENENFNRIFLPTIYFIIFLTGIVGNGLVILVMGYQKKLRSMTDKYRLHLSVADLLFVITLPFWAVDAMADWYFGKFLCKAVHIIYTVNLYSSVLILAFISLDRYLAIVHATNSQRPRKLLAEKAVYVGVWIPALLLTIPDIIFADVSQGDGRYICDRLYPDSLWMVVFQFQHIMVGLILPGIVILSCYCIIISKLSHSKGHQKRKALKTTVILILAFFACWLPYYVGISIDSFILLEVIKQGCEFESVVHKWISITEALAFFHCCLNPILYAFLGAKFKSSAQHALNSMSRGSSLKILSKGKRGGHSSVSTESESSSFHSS

IC50 [1]	IC50 [2]	IC50 [3]	IC50 [4]	IC90 [4]	SMILES
0.075 µM	0.855 µM				CCCCCCNC(=NC1CCCCC1)SCC1=CSC2=NCCN12
0.437 µM	1.53 µM				CC(C)(C)C1CCC(NC(=NC2CCCCC2)SCC2=CSC3=NCCN23)CC1 (stereo not given)
0.0031 µM	0.025 µM		0.05 µM	0.82 µM	C1=C(CS/C(=N\C2CCCCCC2)NC2CCCCCC2)N2CCN=C2S1
2.22 µM	10 µM				c1ccc(CNC(=NC2CCCCC2)SCC2CSC3=NCCN32)cc1 (stereo not given)
8.12 µM	> 10 µM				c1ccc2c(c1)nc1scc(CS/C(=N\C3CCCCC3)NC3CCCCC3)n12
0.0066 µM	0.028 µM		0.04 µM	1.14 µM	C1=C(CSC(=NC2CCCCC2)NC2CCCCCC2)N2CCN=C2S1

Second part, the compound before the results:

SMILES	IC50 [1]	IC50 [2]	IC50 [3]	IC50 [4]	IC90 [4]
C1=C(CSC(=NC2CCCCC2)NC2C3CC4CC(C3)CC2C4)N2CCN=C2S1 (stereo not given)	0.013 µM	0.081 µM			
NC(N)=NCCC[C@@H]1NC(=O)[C@H](CCCN=C(N)N)NC(=O)[C@@H](Cc2ccc(O)cc2)NC(=O)CNC(=O)[C@H](c2ccc3ccccc3c2)NC1=O		0.109 µM	1.44 µM		
C1=C(CS/C(=N\C2CCCCC2)NC2CCCCC2)N2CCCN=C2S1	0.057 µM	0.185 µM			
C1=C(CS/C(=N\C2CCCCC2)NC23CC4CC(CC(C4)C2)C3)N2CCN=C2S1	0.304 µM	1.87 µM			
CC1(C)CN2C(CS/C(=N\C3CCCCCC3)NC3CCCCCC3)=CSC2=N1	0.0021 µM	0.0088 µM		0.01 µM	0.13 µM
c1cc(CN2CCCNCCNCCCNCC2)ccc1CN1CCCNCCNCCCNCC1 [PLERIXAFOR]				0.003 µM	0.05 µM

Source: ChEMBL document CHEMBL1151747, “Orally bioavailable isothioureas block function of the chemokine receptor CXCR4 in vitro and in vivo” (J Med Chem, 2008)
